Results taken from publication PMC4489320 (Clinical Pharmacology in Drug Development, 2014).

How the values were obtained:
healthy adults [1] = assay: Thorough QT/QTc crossover study, Holter ECG recordings; format: in vivo, human
Summary of the method: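 Three-period crossover in healthy adults (QTcF >450 ms excluded), with 14-day washouts and six Williams-square sequences. Dosing was placebo, a 0.1 mg/kg IV bolus over 30 s, or oral moxifloxacin 400 mg at Hour 1. ECGs came from 24-h Holter recordings read blind, with baseline the mean of −1, −0.5 and −0.25 h values. QTcI/QTcF/QTcB time-matched ddQTc was analysed by linear mixed-effect models with one-sided 95% CI.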

healthy adults [2] = assay: Treatment-emergent adverse events; format: in vivo, human; conditions: 0.1 mg/kg IV single dose
[3] = in vitro and in vivo studies; ref data on file; cited from earlier work

Compound	effects on heart rate, PR interval, or QRS interval (healthy adults [1]; healthy subjects, 0.1 mg/kg IV single dose)	number of subjects with QTcF intervals >450 but ≤480 milliseconds (healthy adults [1]; healthy subjects, single dose)	subjects with >30 milliseconds increase in QTcF (healthy adults [1]; healthy subjects, single dose)	slope of linear relationship between ddQTcF and plasma concentration (healthy adults [1]; linear mixed-effects model, P = 0.126, 90% CI (<−0.0005, 0.002), not statistically significant)	subjects with cardiac disorder TEAE (healthy adults [2])	severity of TEAEs (healthy adults [2]; healthy subjects)	metabolism [3]	percentage of subjects with QTcF intervals >450 but ≤480 milliseconds (healthy adults [1]; healthy subjects, single dose) [%]	peak mean difference in dQTcI and dQTcF vs placebo (healthy adults [1]; moxifloxacin 400 mg oral, 2 hours after administration (Hours 3 and 4))	lower bound of ddQTcF vs placebo at prespecified timepoints (healthy adults [1]; moxifloxacin 400 mg oral, Hours 2, 3, 4 and 5)	lower bound of the one-sided 95% CI of ddQTcF vs placebo (healthy adults [1]; moxifloxacin 400 mg oral, Hours 3 to 10 (2–9 hours after moxifloxacin dosing)) [milliseconds]
peginesatide	no peginesatide-related effects	0 subjects	no subject	0.001	No subject	mild or moderate	negligible metabolism				
COc1c(N2C[C@@H]3CCCN[C@@H]3C2)c(F)cc2c(=O)c(C(=O)O)cn(C3CC3)c12 [moxifloxacin]		five						8.3	around 12 milliseconds	above 5 milliseconds	> 5
